Measurements from ChEMBL document CHEMBL1240363, “Pharmacokinetics of ertapenem following intravenous and subcutaneous infusions in patients” (Antimicrob Agents Chemother, 2010).

What was measured:
[1] = Cmax in patient with bacterial infection at 1 gm[…], sc administered at 30 mins regimen for 24 hrs by LC/MS/MS analysis; assay type: ADME, organism-based; set-up: route subcutaneous; conditions: human, in vivo
Method in brief: (§1)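 Six infected patients received ertapenem 1 g once daily, infused over 30 min: first i.v. via a central vein, then s.c. into the anterior thigh for one day. Arterial plasma was sampled over 24 h at steady state (i.v. on days 4–7). Plasma was stabilized 1:1 at pH 6.5 and assayed by LC-MS/MS. Total concentrations were fitted with compartmental models (1/y weighting), giving Cmax, tmax, t1/2, AUC0-24, CL and Vss as mean ± SD.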

[2] = fT>MIC methicillin-resistant Staphylococcus aureus-infected kinetic model; assay type: functional
[3] = Cmax in patient with bacterial infection at 1 gm[…], iv administered at 30 mins regimen for 24 hrs by LC/MS/MS analysis; assay type: ADME, organism-based; set-up: route intravenous; conditions: human, in vivo; method in brief: as §1
[4] = Half life in patient with bacterial infection at […], iv administered at 30 mins regimen for 24 hrs by LC/MS/MS analysis; assay type: ADME, organism-based; conditions: human, in vivo; method in brief: as §1
[5] = Tmax in patient with bacterial infection at 1 gm[…], iv administered at 30 mins regimen for 24 hrs by LC/MS/MS analysis; assay type: ADME, organism-based; conditions: human, in vivo; method in brief: as §1
[6] = Tmax in patient with bacterial infection at 1 gm[…], sc administered at 30 mins regimen for 24 hrs by LC/MS/MS analysis; assay type: ADME, organism-based; conditions: human, in vivo; method in brief: as §1
[7] = Half life in patient with bacterial infection at […], sc administered at 30 mins regimen for 24 hrs by LC/MS/MS analysis; assay type: ADME, organism-based; conditions: human, in vivo; method in brief: as §1
[8] = tested on: Homo sapiens; experiment: Ratio of AUC (0 to 24 hrs) in sc dosed patient with bacterial infection to AUC (0 to 24 hrs) in iv dosed patient with bacterial infection; assay type: ADME, organism-based; conditions: in vivo; method in brief: as §1
[9] = Clearance in patient with bacterial infection at 1 gm[…], iv administered at 30 mins regimen for 24 hrs by LC/MS/MS analysis; assay type: ADME, organism-based; conditions: human, in vivo; method in brief: as §1
[10] = fT>MIC […]-infected kinetic model; assay type: functional
[11] = fT>MIC […] Escherichia coli-infected kinetic model; assay type: functional
[12] = fT>MIC […] Klebsiella pneumoniae-infected kinetic model; assay type: functional
[13] = Volume of distribution at steady state in patient with bacterial infection at 1 gm, iv administered at 30 mins regimen for 24 hrs by LC/MS/MS analysis; conditions: human, in vivo, read-out: Vdss

SMILES: C[C@@H](O)[C@H]1C(=O)N2C(C(=O)O)=C(S[C@@H]3CN[C@H](C(=O)Nc4cccc(C(=O)O)c4)C3)[C@H](C)[C@H]12 [ERTAPENEM]
- Cmax [1]: 43 µg/mL
- fT>MIC [2]: 30%
- Cmax [3]: 115 µg/mL
- half-life [4]: 3.9 h
- Tmax [5]: 0.5 h
- Tmax [6]: 2.7 h
- half-life [7]: 5.4 h
- Ratio AUC [8]: 0.99
- clearance [9]: 63.3 mL/min
- fT>MIC [10]: 30%
- fT>MIC [11]: 30%
- fT>MIC [12]: 30%
- Vd [13]: 16.1 L
